# Published values from different studies.
# Lines come from different studies, so protocols differ.
# Target: Serine/threonine-protein kinase OSR1 (OXSR1, Homo sapiens, UniProt O95747)
Structure (SMILES),read-out,mode,technique,cells,tested at,quantity,result
Cc1nc(Cc2cccc(C(F)(F)F)c2)sc1-c1ccc(C(N)=O)nc1,cell-free assay,,competition with immobilised ligand,,1 µM,remaining binding,100%
Cc1ccc(C(=O)Nc2ccc(CN3CCN(C)CC3)c(C(F)(F)F)c2)cc1C#Cc1cnc2cccnn12,enzyme activity,inhibitor,,,23.5 nM,remaining activity,96%
CCS(=O)(=O)c1cc2cc(C[C@@](O)(CC(C)(C)c3ccc(F)cc3C(N)=O)C(F)(F)F)[nH]c2cn1,cell-free assay,,competition with immobilised ligand,,1 µM,remaining binding,88%
Cn1c2c(c3ccc(Cl)c(Cl)c31)C(C#N)C(C)(C)NC2=O (centres unmarked),thermal stability,,DSF,,10 µM,ΔTm,-0.1 °C
Cc1ccc(NC(=O)c2ccc(CN3CCN(C)CC3)cc2)cc1Nc1nc(-c2cccnc2)cs1,cell-free assay,,,,0.5 µM,remaining signal,95.6%
CCCCNc1ncc2c(-c3ccc(F)cc3)nn(C[C@H]3CC[C@H](N)CC3)c2n1,target engagement in cells,inhibitor,chemoproteomics,,20 mM,inhibition,8.2%
CCC1(CC)NC(=O)c2c(c3ccc(Cl)c(Cl)c3n2C)C1C#N (centres unmarked),thermal stability,,DSF,,10 µM,ΔTm,-0.3 °C
COc1cc(Nc2cnc(C#N)c(O[C@H](C)CN(C)C)n2)ncc1-c1cnn(C)c1,enzyme activity,inhibitor,radiometric,,10 µM,remaining activity,106%
O=C(NS(=O)(=O)c1ccc(NCC2CCOCC2)c([N+](=O)[O-])c1)c1ccc(N2CCN(Cc3ccc(C(F)(F)F)cc3-c3ccc(Cl)cc3)CC2)cc1Oc1cnc2[nH]ccc2c1,cell-free assay,,competition with immobilised ligand,,1 µM,remaining binding,83%
Cn1c2c(c3ccc(Cl)c(Cl)c31)C(C#N)C1(CCN(C(=O)OC(C)(C)C)CC1)NC2=O (racemic),thermal stability,,DSF,,10 µM,ΔTm,-0.1 °C
Cn1nc(C(F)(F)F)cc1-c1cnc(N2CCc3cc(S(=O)(=O)Nc4c(F)cc(Cl)cc4F)cc(N4CCCC4=O)c32)nc1,cell-free assay,,competition with immobilised ligand,,1 µM,remaining binding,99%
Cn1c2c(Cl)c(Cl)ccc2c2cc(N)[nH]c(=O)c21,thermal stability,,DSF,,10 µM,ΔTm,-0.2 °C
O=C(Nc1cnn(-c2csc(C(=O)NC3COC3)c2)c1)Nc1c(F)cccc1Cl,enzyme activity,inhibitor,,,5 µM,remaining activity,96.5%
FC(F)(F)Oc1cccc(-c2cnc3ccc(-c4ccncc4)nn23)c1,enzyme activity,inhibitor,radiometric,,1 µM,activity vs control,97%
CCN1CCN(Cc2ccc(NC(=O)c3ccc(C)c(Oc4ccnc5[nH]ccc45)c3)cc2C(F)(F)F)CC1,target engagement in cells,inhibitor,chemoproteomics,Huh-7,10 µM,inhibition,-24.5%
O=C1Nc2ccc(Cl)cc2C1=Cc1cc(Cl)c(O)c(Cl)c1,cell-free assay,,,,0.5 µM,remaining signal,91.6%
O=C(Nc1cnn(-c2csc(C(=O)NC3COC3)c2)c1)Nc1ccccc1Cl,enzyme activity,inhibitor,,,5 µM,remaining activity,92.6%
N#CCCc1ccc2c(c1)-c1[nH]c3ccc([N+](=O)[O-])cc3c1CC(=O)N2,cell-free assay,,,,0.5 µM,remaining signal,94.6%
COc1cc(/C=C/C(=O)CC(=O)/C=C/c2ccc(O)c(OC)c2)ccc1O,enzyme activity,inhibitor,,,1 µM,activity vs control,104%
O=C1NC(c2ccccn2)Sc2ccccc21 (centres unmarked),cell-free assay,,competition with immobilised ligand,,1 µM,remaining binding,100%
CS(=O)(=O)CCNCc1ccc(-c2ccc3ncnc(Nc4ccc(OCc5cccc(F)c5)c(Cl)c4)c3c2)o1,cell-free assay,,,,0.5 µM,remaining signal,105%
CN1CCC2(CC1)NC(=O)c1c(c3ccc(Cl)c(Cl)c3n1C)C2C#N (racemic),thermal stability,,DSF,,10 µM,ΔTm,-0.3 °C
CO[C@@H](C)c1c(Nc2ccc([C@@H](N(C)C(=O)C3CCS(=O)(=O)CC3)C(F)(F)F)cc2)cnc2cc(Cl)nn12,cell-free assay,,competition with immobilised ligand,,1 µM,remaining binding,100%
Cn1c2c(c3ccc(Cl)c(Cl)c31)C(C#N)C1(CCOCC1)NC2=O (centres unmarked),thermal stability,,DSF,,10 µM,ΔTm,-0.5 °C
O=C(O)c1cc(-c2ccc(C3CCNCC3)cc2)c2ccc(-c3ccc(C(F)(F)F)cc3)cc2c1,cell-free assay,,competition with immobilised ligand,,1 µM,remaining binding,100%
Nc1ncnc2occ(-c3ccc(NC(=O)Nc4cc(C(F)(F)F)ccc4F)cc3)c12,cell-free assay,inhibitor,,,20 µM,remaining signal,9.5%
